{"source": "paper PMC7985749", "about": "(CNS Drugs, 2021)", "key": {"[1]": {"assay": "Neuropsychological assessments", "format": "in vivo, human", "details": "SAD, MAD, or CSF cohorts", "procedure,_shortened": "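Tests were VAS, LSEQ, WCST and Sternberg, run within the neurological evaluation. The trial was single-centre, randomized, double-blind and placebo-controlled in healthy volunteers. Dosing was oral: single doses of 0.2–4 mg (young males), 5 daily doses of 0.2–4 mg/day (young males and females), or 2.5 mg/day for 5 days (older adults). Assessments followed the scheduled timepoints.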"}, "[2]": {"assay": "Plasma pharmacokinetics, single ascending dose", "format": "in vivo, human", "details": "for Tmax / half-life / AUC(0-inf) / AUC(0-t) / Cmax / Vd/F: human, plasma"}, "[3]": {"assay": "Adverse events / TEAEs, MAD cohort", "format": "in vivo, human"}, "KDM1A": {"target": "KDM1A (Homo sapiens, UniProt O60341)", "assay": "Chemoprobe-based KDM1A target engagement in PBMCs", "format": "in vivo"}}, "data": [{"smiles": "Nc1nnc(CN[C@@H]2C[C@H]2c2ccc(OCc3ccccc3)cc2)o1", "note": "[vafidemstat]", "values": [{"measurement": "Sleeping or awakening patterns (LSEQ)", "setting": "[1]", "result": "did not disrupt sleeping or awakening patterns"}, {"measurement": "Somnolence and potential for abuse (VAS)", "setting": "[1]", "result": "did not provoke somnolence or reveal a potential for abuse"}, {"measurement": "WCST or Sternberg test", "setting": "[1]; any dose level or parameter", "result": "No significant differences"}, {"measurement": "Variability, overall coefficient of variation", "setting": "[2]; SAD and MAD cohorts, plasma PK", "result": "≤ 30", "unit": "%"}, {"measurement": "Tmax", "setting": "[2]; both, oral", "result": "0.5 to 2", "unit": "h"}, {"measurement": "half-life", "setting": "[2]; both, oral", "result": "20 to 30", "unit": "h"}, {"measurement": "AUC(0-inf)", "setting": "[2]; male, po, 0.2 mg", "result": 30.9, "unit": "ng·h/mL"}, {"measurement": "AUC(0-t)", "setting": "[2]; male, po, 0.2 mg", "result": 28, "unit": "ng·h/mL"}, {"measurement": "Cmax", "setting": "[2]; male, po, 0.2 mg", "result": 1.11, "unit": "ng/mL"}, {"measurement": "Tmax", "setting": "[2]; male, po, 0.2 mg", "result": 2.75, "unit": "h"}, {"measurement": "Vd/F", "setting": "[2]; male, po, 0.2 mg", "result": 260, "unit": "L"}, {"measurement": "half-life", "setting": "[2]; male, po, 0.2 mg", "result": 28, "unit": "h"}, {"measurement": "AUC(0-inf)", "setting": "[2]; male, po, 0.6 mg", "result": 90.7, "unit": "ng·h/mL"}, {"measurement": "AUC(0-t)", "setting": "[2]; male, po, 0.6 mg", "result": 83.3, "unit": "ng·h/mL"}, {"measurement": "Cmax", "setting": "[2]; male, po, 0.6 mg", "result": 3.21, "unit": "ng/mL"}, {"measurement": "Tmax", "setting": "[2]; male, po, 0.6 mg", "result": 1.83, "unit": "h"}, {"measurement": "Vd/F", "setting": "[2]; male, po, 0.6 mg", "result": 256, "unit": "L"}, {"measurement": "half-life", "setting": "[2]; male, po, 0.6 mg", "result": 27, "unit": "h"}, {"measurement": "AUC(0-inf)", "setting": "[2]; male, po, 1.5 mg", "result": 428, "unit": "ng·h/mL"}, {"measurement": "AUC(0-t)", "setting": "[2]; male, po, 1.5 mg", "result": 297, "unit": "ng·h/mL"}, {"measurement": "Cmax", "setting": "[2]; male, po, 1.5 mg", "result": 11.9, "unit": "ng/mL"}, {"measurement": "Tmax", "setting": "[2]; male, po, 1.5 mg", "result": 0.92, "unit": "h"}, {"measurement": "Vd/F", "setting": "[2]; male, po, 1.5 mg", "result": 213, "unit": "L"}, {"measurement": "half-life", "setting": "[2]; male, po, 1.5 mg", "result": 41, "unit": "h"}, {"measurement": "AUC(0-inf)", "setting": "[2]; male, po, 2.5 mg", "result": 438, "unit": "ng·h/mL"}, {"measurement": "AUC(0-t)", "setting": "[2]; male, po, 2.5 mg", "result": 402, "unit": "ng·h/mL"}, {"measurement": "Cmax", "setting": "[2]; male, po, 2.5 mg", "result": 18.8, "unit": "ng/mL"}, {"measurement": "Tmax", "setting": "[2]; male, po, 2.5 mg", "result": 1.58, "unit": "h"}, {"measurement": "Vd/F", "setting": "[2]; male, po, 2.5 mg", "result": 203, "unit": "L"}, {"measurement": "half-life", "setting": "[2]; male, po, 2.5 mg", "result": 25, "unit": "h"}, {"measurement": "AUC(0-inf)", "setting": "[2]; male, po, 4 mg", "result": 568, "unit": "ng·h/mL"}, {"measurement": "AUC(0-t)", "setting": "[2]; male, po, 4 mg", "result": 550, "unit": "ng·h/mL"}, {"measurement": "Cmax", "setting": "[2]; male, po, 4 mg", "result": 38, "unit": "ng/mL"}, {"measurement": "Tmax", "setting": "[2]; male, po, 4 mg", "result": 1.71, "unit": "h"}, {"measurement": "Vd/F", "setting": "[2]; male, po, 4 mg", "result": 204, "unit": "L"}, {"measurement": "half-life", "setting": "[2]; male, po, 4 mg", "result": 20, "unit": "h"}, {"measurement": "Number of AEs related to the study treatment", "setting": "[3]; MAD stage, healthy young volunteers, with vafidemstat", "result": 44}, {"measurement": "Number of TEAEs (% of total TEAEs): Asthenia", "setting": "[3]; MAD, 0.2 mg/day, n = 6", "result": "2 (3.3) n (%)"}, {"measurement": "Number of TEAEs (% of total TEAEs): Dizziness postural", "setting": "[3]; MAD, 0.2 mg/day, n = 6", "result": "1(1.6) n (%)"}, {"measurement": "Number of TEAEs (% of total TEAEs): Feeling hot", "setting": "[3]; MAD, 0.2 mg/day, n = 6", "result": "1(1.6) n (%)"}, {"measurement": "Number of TEAEs (% of total TEAEs): Headache", "setting": "[3]; MAD, 0.2 mg/day, n = 6", "result": "3 (4.9) n (%)"}, {"measurement": "Number of TEAEs (% of total TEAEs): Hematoma", "setting": "[3]; MAD, 0.2 mg/day, n = 6", "result": "1 (1.6) n (%)"}, {"measurement": "Number of TEAEs (% of total TEAEs): Muscle spasms", "setting": "[3]; MAD, 0.2 mg/day, n = 6", "result": "1(1.6) n (%)"}, {"measurement": "Number of TEAEs (% of total TEAEs): Palpitations", "setting": "[3]; MAD, 0.2 mg/day, n = 6", "result": "1 (1.6) n (%)"}, {"measurement": "Number of TEAEs (% of total TEAEs): Total", "setting": "[3]; MAD, 0.2 mg/day, n = 6", "result": "10 (16.4) n (%)"}, {"measurement": "Number of TEAEs (% of total TEAEs): Apathy", "setting": "[3]; MAD, 0.6 mg/day, n = 6", "result": "1 (1.6) n (%)"}, {"measurement": "Number of TEAEs (% of total TEAEs): Asthenia", "setting": "[3]; MAD, 0.6 mg/day, n = 6", "result": "1 (1.6) n (%)"}, {"measurement": "Number of TEAEs (% of total TEAEs): Blunted affect", "setting": "[3]; MAD, 0.6 mg/day, n = 6", "result": "2 (3.3) n (%)"}, {"measurement": "Number of TEAEs (% of total TEAEs): Daydreaming", "setting": "[3]; MAD, 0.6 mg/day, n = 6", "result": "1 (1.6) n (%)"}, {"measurement": "Number of TEAEs (% of total TEAEs): Dyspepsia", "setting": "[3]; MAD, 0.6 mg/day, n = 6", "result": "1 (1.6) n (%)"}, {"measurement": "Number of TEAEs (% of total TEAEs): Euphoric mood", "setting": "[3]; MAD, 0.6 mg/day, n = 6", "result": "1 (1.6) n (%)"}, {"measurement": "Number of TEAEs (% of total TEAEs): Feeling drunk", "setting": "[3]; MAD, 0.6 mg/day, n = 6", "result": "1 (1.6) n (%)"}, {"measurement": "Number of TEAEs (% of total TEAEs): Headache", "setting": "[3]; MAD, 0.6 mg/day, n = 6", "result": "1 (1.6) n (%)"}, {"measurement": "Number of TEAEs (% of total TEAEs): Somnolence", "setting": "[3]; MAD, 0.6 mg/day, n = 6", "result": "2 (3.3) n (%)"}, {"measurement": "Number of TEAEs (% of total TEAEs): Total", "setting": "[3]; MAD, 0.6 mg/day, n = 6", "result": "11 (18.0) n (%)"}, {"measurement": "Number of TEAEs (% of total TEAEs): Asthenia", "setting": "[3]; MAD, 1.0 mg/day, n = 6", "result": "1 (1.6) n (%)"}, {"measurement": "Number of TEAEs (% of total TEAEs): Constipation", "setting": "[3]; MAD, 1.0 mg/day, n = 6", "result": "1 (1.6) n (%)"}, {"measurement": "Number of TEAEs (% of total TEAEs): Dizziness postural", "setting": "[3]; MAD, 1.0 mg/day, n = 6", "result": "1 (1.6) n (%)"}, {"measurement": "Number of TEAEs (% of total TEAEs): Dry mouth", "setting": "[3]; MAD, 1.0 mg/day, n = 6", "result": "4 (6.5) n (%)"}, {"measurement": "Number of TEAEs (% of total TEAEs): Feeling cold", "setting": "[3]; MAD, 1.0 mg/day, n = 6", "result": "3 (4.9) n (%)"}, {"measurement": "Number of TEAEs (% of total TEAEs): Headache", "setting": "[3]; MAD, 1.0 mg/day, n = 6", "result": "2 (3.3) n (%)"}, {"measurement": "Number of TEAEs (% of total TEAEs): Nasopharyngitis", "setting": "[3]; MAD, 1.0 mg/day, n = 6", "result": "1 (1.6) n (%)"}, {"measurement": "Number of TEAEs (% of total TEAEs): Total", "setting": "[3]; MAD, 1.0 mg/day, n = 6", "result": "13 (21.3) n (%)"}, {"measurement": "Number of TEAEs (% of total TEAEs): Dry mouth", "setting": "[3]; MAD, 1.5 mg/day, n = 6", "result": "3 (4.9) n (%)"}, {"measurement": "Number of TEAEs (% of total TEAEs): Headache", "setting": "[3]; MAD, 1.5 mg/day, n = 6", "result": "2 (3.3) n (%)"}, {"measurement": "Number of TEAEs (% of total TEAEs): Salivary hypersecretion", "setting": "[3]; MAD, 1.5 mg/day, n = 6", "result": "1 (1.6) n (%)"}, {"measurement": "Number of TEAEs (% of total TEAEs): Somnolence", "setting": "[3]; MAD, 1.5 mg/day, n = 6", "result": "1 (1.6) n (%)"}, {"measurement": "Number of TEAEs (% of total TEAEs): Total", "setting": "[3]; MAD, 1.5 mg/day, n = 6", "result": "7 (11.5) n (%)"}, {"measurement": "Number of TEAEs (% of total TEAEs): Dry mouth", "setting": "[3]; MAD, 2.5 mg/day, n = 6", "result": "1 (1.6) n (%)"}, {"measurement": "Number of TEAEs (% of total TEAEs): Total", "setting": "[3]; MAD, 2.5 mg/day, n = 6", "result": "1 (1.6) n (%)"}, {"measurement": "Number of TEAEs (% of total TEAEs): Headache", "setting": "[3]; MAD, 4.0 mg/day, n = 3", "result": "2 (3.3) n (%)"}, {"measurement": "Number of TEAEs (% of total TEAEs): Total", "setting": "[3]; MAD, 4.0 mg/day, n = 3", "result": "2 (3.3) n (%)"}, {"measurement": "Maximum KDM1A TE values", "setting": "KDM1A; MAD, at 108 h after first dose (12 h after last dose), PBMCs", "result": "up to 90%"}, {"measurement": "KDM1A binding in PBMCs", "setting": "KDM1A; SAD and MAD", "result": "dose-dependent manner"}]}]}
